Assay results published in ChEMBL document CHEMBL4689842, “EUbOPEN Chemogenomics Library wave 1” (2021).

Test system: U2OS
Assay: Multiplex assay against U2OS
Assay type: toxicity, cell-based
Conditions: human
Method in brief: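 Tubulin, mitochondrial-mass and membrane-permeability phenotypes are per cents of healthy-nucleus cells. Cells were gated by CellPathfinder machine learning into Hoechst high-intensity objects or normal cells, normal cells into healthy, pyknosed or fragmented nuclei, and pyknosed cells into mitotic or apoptotic. Before that, live cells stained at seeding with Hoechst33342, BioTracker Green Microtubule Cytoskeleton Dye, MitoTracker Red and Annexin V Alexa Fluor 680 were imaged on a CQ1 microscope at 37°C and 5% CO2 after compound addition.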

[1] = 12 h, 1 µM, compound concentration 1 uM, replicate 1
[2] = 12 h, 1 µM, compound concentration 1 uM, replicate 2
[3] = 12 h, 10 µM, compound concentration 10 uM, replicate 1
[4] = 12 h, 10 µM, compound concentration 10 uM, replicate 2
[5] = 24 h, 1 µM, compound concentration 1 uM, replicate 1
[6] = 24 h, 1 µM, compound concentration 1 uM, replicate 2
[7] = 24 h, 10 µM, compound concentration 10 uM, replicate 1
[8] = 24 h, 10 µM, compound concentration 10 uM, replicate 2
[9] = 48 h, 1 µM, compound concentration 1 uM, replicate 1
[10] = 48 h, 1 µM, compound concentration 1 uM, replicate 2
[11] = 48 h, 10 µM, compound concentration 10 uM, replicate 1
[12] = 48 h, 10 µM, compound concentration 10 uM, replicate 2

C[C@@H](Oc1cc(-n2cnc3ccc(CN4CCN(C)CC4)cc32)sc1C(N)=O)c1ccccc1C(F)(F)F [GSK-461364]
Population Apoptotic (%) [1]: 55% | Population Fragmented Nuclei (%) [1]: 13% | Population Healthy Nuclei (%) [1]: 70% | Population Hoechst High Intensity Objects (%) [1]: 7% | Population Membrane Permeable-Phenotype (%) [1]: 7% | Population Mitochondria Different-Phenotype (%) [1]: 60% | Population Mitotic Cells (%) [1]: 45% | Population Normal (%) [1]: 92% | Population Pyknosed Nuclei (%) [1]: 15% | Population Tubulin-Different-Phenotype (%) [1]: 84% | Total Cell Count [1]: 153 | Population Apoptotic (%) [2]: 12% | Population Fragmented Nuclei (%) [2]: 12% | Population Healthy Nuclei (%) [2]: 71% | Population Hoechst High Intensity Objects (%) [2]: 4% | Population Membrane Permeable-Phenotype (%) [2]: 12% | Population Mitochondria Different-Phenotype (%) [2]: 35% | Population Mitotic Cells (%) [2]: 87% | Population Normal (%) [2]: 95% | Population Pyknosed Nuclei (%) [2]: 16% | Population Tubulin-Different-Phenotype (%) [2]: 30% | Population Apoptotic (%) [3]: 58% | Population Fragmented Nuclei (%) [3]: 14% | Population Healthy Nuclei (%) [3]: 40% | Population Hoechst High Intensity Objects (%) [3]: 9% | Population Membrane Permeable-Phenotype (%) [3]: 81% | Population Mitochondria Different-Phenotype (%) [3]: 100% | Population Mitotic Cells (%) [3]: 41% | Population Normal (%) [3]: 90% | Population Pyknosed Nuclei (%) [3]: 44% | Population Tubulin-Different-Phenotype (%) [3]: 100% | Total Cell Count [3]: 137 | Population Apoptotic (%) [4]: 40% | Population Fragmented Nuclei (%) [4]: 13% | Population Healthy Nuclei (%) [4]: 55% | Population Membrane Permeable-Phenotype (%) [4]: 71% | Population Mitotic Cells (%) [4]: 59% | Population Pyknosed Nuclei (%) [4]: 31% | Population Apoptotic (%) [5]: 78% | Population Fragmented Nuclei (%) [5]: 16% | Population Healthy Nuclei (%) [5]: 65% | Population Hoechst High Intensity Objects (%) [5]: 6% | Population Membrane Permeable-Phenotype (%) [5]: 8% | Population Mitochondria Different-Phenotype (%) [5]: 65% | Population Mitotic Cells (%) [5]: 21% | Population Normal (%) [5]: 93% | Population Pyknosed Nuclei (%) [5]: 17% | Population Tubulin-Different-Phenotype (%) [5]: 91% | Population Apoptotic (%) [6]: 50% | Population Fragmented Nuclei (%) [6]: 14% | Population Healthy Nuclei (%) [6]: 68% | Population Hoechst High Intensity Objects (%) [6]: 4% | Population Membrane Permeable-Phenotype (%) [6]: 18% | Population Mitochondria Different-Phenotype (%) [6]: 35% | Population Mitotic Cells (%) [6]: 50% | Population Normal (%) [6]: 95% | Population Tubulin-Different-Phenotype (%) [6]: 28% | Population Apoptotic (%) [7]: 90% | Population Fragmented Nuclei (%) [7]: 23% | Population Healthy Nuclei (%) [7]: 21% | Population Hoechst High Intensity Objects (%) [7]: 8% | Population Membrane Permeable-Phenotype (%) [7]: 92% | Population Mitochondria Different-Phenotype (%) [7]: 100% | Population Mitotic Cells (%) [7]: 9% | Population Normal (%) [7]: 91% | Population Pyknosed Nuclei (%) [7]: 54% | Population Tubulin-Different-Phenotype (%) [7]: 100% | Total Cell Count [7]: 138 | Population Apoptotic (%) [8]: 82% | Population Fragmented Nuclei (%) [8]: 10% | Population Healthy Nuclei (%) [8]: 47% | Population Hoechst High Intensity Objects (%) [8]: 6% | Population Membrane Permeable-Phenotype (%) [8]: 90% | Population Mitotic Cells (%) [8]: 17% | Population Normal (%) [8]: 93% | Population Pyknosed Nuclei (%) [8]: 41% | Population Apoptotic (%) [9]: 71% | Population Fragmented Nuclei (%) [9]: 22% | Population Healthy Nuclei (%) [9]: 51% | Population Hoechst High Intensity Objects (%) [9]: 10% | Population Membrane Permeable-Phenotype (%) [9]: 18% | Population Mitochondria Different-Phenotype (%) [9]: 57% | Population Mitotic Cells (%) [9]: 28% | Population Normal (%) [9]: 89% | Population Pyknosed Nuclei (%) [9]: 25% | Population Tubulin-Different-Phenotype (%) [9]: 85% | Total Cell Count [9]: 246 | Population Apoptotic (%) [10]: 47% | Population Fragmented Nuclei (%) [10]: 10% | Population Healthy Nuclei (%) [10]: 68% | Population Hoechst High Intensity Objects (%) [10]: 5% | Population Membrane Permeable-Phenotype (%) [10]: 27% | Population Mitochondria Different-Phenotype (%) [10]: 25% | Population Mitotic Cells (%) [10]: 52% | Population Normal (%) [10]: 94% | Population Pyknosed Nuclei (%) [10]: 20% | Population Tubulin-Different-Phenotype (%) [10]: 30% | Total Cell Count [10]: 128 | Population Apoptotic (%) [11]: 98% | Population Fragmented Nuclei (%) [11]: 27% | Population Healthy Nuclei (%) [11]: 14% | Population Hoechst High Intensity Objects (%) [11]: 11% | Population Membrane Permeable-Phenotype (%) [11]: 100% | Population Mitochondria Different-Phenotype (%) [11]: 94% | Population Mitotic Cells (%) [11]: 1% | Population Normal (%) [11]: 88% | Population Pyknosed Nuclei (%) [11]: 58% | Population Tubulin-Different-Phenotype (%) [11]: 100% | Total Cell Count [11]: 138 | Population Apoptotic (%) [12]: 82% | Population Fragmented Nuclei (%) [12]: 20% | Population Healthy Nuclei (%) [12]: 43% | Population Hoechst High Intensity Objects (%) [12]: 8% | Population Membrane Permeable-Phenotype (%) [12]: 97% | Population Mitochondria Different-Phenotype (%) [12]: 100% | Population Mitotic Cells (%) [12]: 17% | Population Normal (%) [12]: 91% | Population Pyknosed Nuclei (%) [12]: 36% | Total Cell Count [12]: 108
